Experimental findings from paper PMC2213299 (The Journal of Experimental Medicine, 2004) are described below.

Where no end group is shown, it is not given here. The star is where a group is joined. αGalNAc = CC(=O)N[C@@H]1[C@@H](O)[C@@H](O)[C@@H](CO)O[C@@H]1*

One experiment addresses K^b molecules (Mus musculus, UniProt P01901).
Assay: not given
In kind it is binding, murine. In outline: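 Kb was affinity-purified from filtered Nonidet P-40 lysates of EL-4 cells. 5–10 nM Kb was incubated with a 125I-labelled known Kb-binding peptide plus test compound for 48 h in PBS with 0.05% Nonidet P-40 and protease inhibitors. Bound and free peptide were separated by gel filtration on TSK columns. IC50 is the amount inhibiting 50% of radioligand binding.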
In general, IC50 refers to the midpoint of a concentration-inhibition curve. Low readings indicate inhibition by little substance, high ones a need for much substance. Molecule GGGGFGGL [GGGGFGGL] gave an IC50 of 53000 nM.

AAIAAFAAL [AAIAAFAAL] came in with an IC50 of 90 nM.

The molecule AIIAAFAAL [AIIAAFAAL] returned a half-maximal inhibitory concentration (IC50) of 10 nM.

Molecule SSSSFSSL [SSSSFSSL] displayed a half-inhibitory concentration (IC50) of 509 nM.

Molecule AAAAFAAL [AAAAFAAL] returned a half-inhibitory concentration (IC50) of 75 nM.

As for AIAAAFAAL [AIAAAFAAL], the IC50 stood at 240 nM. Compared with the last molecule, the IC50 is about 3.2-fold higher.

In the case of AAAAAFAAL [AAAAAFAAL], the half-inhibitory concentration (IC50) worked out at 610 nM.

A further experiment deals with K^b molecules (MHC class I H-2K^b) purified from EL-4 cells (mouse (endogenous in EL-4)). Description: radioligand binding.
The molecule AIIAAFAAL had a half-inhibitory concentration (IC50) of 10 nM.

Molecule AAAAFAAL returned a 50% inhibitory concentration (IC50) of 75 nM.

Consider SSSSFSSL, for which the 50% inhibitory concentration (IC50) was 509 nM. This IC50 lies about 6.8-fold higher than the previous one.

In turn, AIIAS(αGalNAc)FAAL [AIIA(GalNac-O-ser)FAAL] returned a half-inhibitory concentration (IC50) of 4 nM.

The molecule GGGGFGGL yielded a half-inhibitory concentration (IC50) of 53000 nM.

In turn, AIIASFAAL (βGal-[1→3]-α-GalNAc-O-serine (TF antigen) at position 5) [AIIA(βGal-[1→3]-α-GalNAc-O-ser)FAAL] yielded an IC50 of 4 nM.

AIIASFAAL yielded a half-inhibitory concentration (IC50) of 4 nM.
